Laboratory results reported in ChEMBL document CHEMBL1122020, “Synthesis and enzymic activity of various substituted pyrazolo[1,5-a]-1,3,5-triazines as adenosine cyclic 3',5'-phosphate phosphodiesterase inhibitors” (J Med Chem, 1982).

Columns and labels:
Bos taurus [1] = species: Bos taurus; experiment: (§1) Inhibition of bovine brain cAMP Phosphodiesterase; design: unit not given here
Summary of the method: (§2)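 PDE prepared as previously described. Each 0.5 mL reaction held 25 µmol Tris-HCl (pH 7.5), 5 µmol MgCl2, 10-75 µg enzyme protein, 350 pmol [8-3H]cAMP (850 cpm/pmol), and at least seven inhibitor concentrations (0.5 µM to 5 mM). 5'-AMP formed was measured at three or more time points (3-12 min) to confirm linear rates. I50 was read graphically from % inhibition versus log inhibitor concentration.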

[2] = molecular target: T1, Phosphodiesterase 4 (Homo sapiens) (UniProt P27815+Q08499+Q07343+Q08493); experiment: Inhibitory activity towards cAMP phosphodiesterase isolated from rabbit lung.; type: protein assay; design: unit not given here; details: Oryctolagus cuniculus; target entry is the homologue from another species; summary of the method: as §2
[3] = molecular target: T1, Phosphodiesterase 4 (Homo sapiens); experiment: Inhibitory activity towards cAMP phosphodiesterase isolated from bovine heart.; type: protein assay; design: unit not given here; details: Bos taurus; target entry is the homologue from another species; summary of the method: as §2
[4] = molecular target: T1, Phosphodiesterase 4 (Homo sapiens); experiment: Inhibitory activity towards cAMP Phosphodiesterase isolated from rabbit heart; type: protein assay; design: reference not given here; details: Oryctolagus cuniculus; target entry is the homologue from another species
Bos taurus [5] = species: Bos taurus
Bos taurus [6] = species: Bos taurus; remark: listed apart in the source
[7] = molecular target: T1, Phosphodiesterase 4 (Homo sapiens); experiment: as §1; details: Bos taurus; target entry is the homologue from another species; summary of the method: as §2
[8] = Inhibition of rabbit lung cAMP Phosphodiesterase; design: species or system Oryctolagus cuniculus; details: read-out: I50
Summary of the method: as §2, with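 “Enzymes” for “PDE”, “described (beef heart, 14 units/mg; rabbit lung, 70 units/mg). The” for “described. Each”, “pH 7.5,” for “(pH 7.5),”, “5'-AMP” for “5'-AMP formed”, “vs” for “versus”, “log” for “log inhibitor”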

[9] = Inhibition of bovine heart cAMP Phosphodiesterase; design: species or system Bos taurus
Summary of the method: as §2, with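 “Enzymes” for “PDE”, “described (beef heart, 14 units/mg; rabbit lung, 70 units/mg). The” for “described. Each”, “pH 7.5,” for “(pH 7.5),”, “5'-AMP” for “5'-AMP formed”, “vs” for “versus”, “log” for “log inhibitor”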

Row | Activity [2] | Activity [3] | Activity [4] | Structure (SMILES) | further results
1 | 1.8 | 0.8 |  | CCc1nc(C)nc2c(Cl)cnn12 | 
2 | 1.5 |  | 4 | CSc1nc(OC(C)C)n2ncc(Br)c2n1 | 
3 | 12 |  | 5.8 | CCCNc1nc(SC)nc2ccnn12 | 
4 | 13 |  | 2.6 | CCSc1nc(SC)nc2c(Br)cnn12 | 
5 | 5 |  | 1.5 | CSc1nc(SC)n2ncc(Br)c2n1 | 
6 | 160 |  | 12.5 | CCCCNc1nc(SC)nc2c(Br)cnn12 | Activity [7]: 18
7 | 19 |  | 12.2 | CCN(CC)c1nc(SC)nc2ccnn12 | Activity [7]: 12
8 | 1.6 |  | 0 | CSc1nc(C)n2nccc2n1 | 
9 | 8 |  | 3.2 | CCSc1nc(SC)nc2ccnn12 | 
10 | 2.5 | 1 |  | CCc1nc(C)nc2c(Br)cnn12 | 
11 | 27 | 10 |  | CCc1nc(C)nc2c(-c3ccccc3)cnn12 | Activity (Bos taurus [1]): 39
12 | 0.6 |  | 0.5 | COc1nc(SC)nc2ccnn12 | 
13 | 0.7 | 1.2 |  | CCOC(=O)c1cnn2c(CC)nc(C)nc12 | 
14 | 2.7 |  | 0.7 | CCCOc1nc(SC)nc2c(Br)cnn12 | 
15 | 1.2 | 1.7 |  | CCc1nc(C)nc2c(C#N)cnn12 | 
16 | 40 |  | 8 | CCNc1nc(SC)nc2c(Br)cnn12 | Activity [7]: 17
17 | 9 |  | 3.2 | COc1nc(SC)nc2c(Br)cnn12 | 
18 | 26 |  | 6.2 | CCN(CC)c1nc(SC)nc2c(Br)cnn12 | 
19 | 1 |  | 0.68 | CSc1nc(S)n2ncc(Br)c2n1 | 

More lines, now with the values behind:

Row | Structure (SMILES) | Activity [2] | Activity [3] | Activity [4] | further results
20 | CCc1ncn2nc(-c3ccccc3)cc2n1 | 14 | 0.5 |  | Activity (Bos taurus [1]): 97
21 | CCc1nc(C)nc2c(-c3cccc(C)c3)cnn12 |  | 5 |  | 
22 | Cc1nc(C)n2ncc(-c3ccccc3)c2n1 | 25 | 3 |  | Activity (Bos taurus [1]): 40
23 | Cc1nc(O)n2nc(-c3ccccc3)cc2n1 | 1.9 | 0.5 |  | Activity (Bos taurus [1]): 4.7
24 | CCCc1nc(C)nc2c(Br)c(-c3ccccc3)nn12 | 8 | 2 |  | 
25 | CCCc1nc(C)nc2cc(-c3ccccc3)nn12 | 10 | 11 |  | 
26 | CSc1ncnc2cc(-c3ccccc3)nn12 | 11 |  | 7.3 | 
27 | Nc1ncnc2c1ncn2[C@@H]1O[C@@H]2COP(=O)(O)O[C@H]2[C@H]1O |  |  |  | Km (Oryctolagus cuniculus): 0.56 µM; Km (Bos taurus [5]): 1.3 µM; Km (Bos taurus [6]): 0.63 µM
28 | Cc1ncn2nc(-c3ccccc3)c(Br)c2n1 | 1.8 | 0.9 |  | 
29 | CCc1nc(C)nc2cc(-c3ccc(OC)cc3)nn12 | 16 | 3 |  | 
30 | Cc1nc(C)n2nc(-c3ccccc3)c(Br)c2n1 | 40 | 3 |  | 
31 | CCc1nc(CC)n2nc(-c3ccc(OC)cc3)cc2n1 | 14 | 8 |  | 
32 | Cc1cccc(-c2cnn3cnc(C)nc23)c1 | 1.5 | 0.4 |  | 
33 | CCCNc1nc(SC)nc2c(Br)cnn12 | 67 |  | 6.9 | 
34 | Cc1nc(C)n2nc(-c3ccccc3)cc2n1 | 22 | 3.5 |  | Activity (Bos taurus [1]): 19
35 | CCc1nc(C)nc2ccnn12 | 1.1 | 0.7 |  | 
36 | CCc1nc(C)n2nc(-c3ccccc3)cc2n1 | 12 | 2.7 |  | 

Row | Structure (SMILES) | Activity [2] | Activity [3] | Activity [4] | further results
37 | CCc1nc(CC)n2nc(-c3ccccc3)c(Br)c2n1 | 9 | 2 |  | 
38 | CCc1nc(CC)n2nc(-c3ccccc3C)cc2n1 | 15 | 16 |  | Activity (Bos taurus [1]): 42
39 | CCCCNc1nc(C)nc2cc(-c3ccccc3)nn12 | 11 | 1.7 |  | 
40 | CCCNc1ncnc2cc(-c3ccccc3)nn12 | 26 | 3.8 |  | 
41 | Cc1ncn2nc(-c3ccccc3)cc2n1 | 25 | 3 |  | Activity (Bos taurus [1]): 49
42 | Cc1nc(C)n2nccc2n1 | 1 | 0.9 |  | 
43 | CCc1nc(C)n2nccc2n1 | 2.4 | 0.5 |  | 
44 | CCCCNc1ncnc2cc(-c3ccccc3)nn12 | 13.5 | 2.5 |  | 
45 | CCN(CC)c1ncnc2cc(-c3ccccc3)nn12 | 143 | 57 |  | Activity (Bos taurus [1]): 146
46 | CCN(CC)c1ncnc2c(Br)c(-c3ccccc3)nn12 | 185 | 40 |  | 
47 | CCc1nc(C)nc2c(Br)c(-c3ccccc3)nn12 | 14 | 7 |  | 
48 | c1ccc(-c2cc3ncnc(N4CCCCC4)n3n2)cc1 | 29 | 11 |  | 
49 | Cc1cccc(-c2cnn3c(C)nc(C)nc23)c1 | 14 | 2 |  | 
50 | Cn1c(=O)c2nc[nH]c2n(C)c1=O [THEOPHYLLINE] |  |  |  | IC50 [8]: 210 µM; Ki [9]: 77 µM; IC50 ([9]; read-out: I50): 90 µM
51 | Cc1nc(-c2ccccc2)n2nc(-c3ccccc3)cc2n1 | 10 |  |  | 
52 | CCc1nc(C)nc2cc(-c3ccccc3)nn12 | 21 | 4 |  | 
53 | CCc1nc(CC)n2nc(-c3ccccc3)cc2n1 | 20 | 7 |  | Activity (Bos taurus [1]): 12
